Laboratory results published in ChEMBL document CHEMBL4373678, “Development of hydroxamate-based histone deacetylase inhibitors of bis-substituted aromatic amides with antitumor activities” (Medchemcomm, 2019).
Activity calls are given as the source filed them. The rule behind the calls is not given here.

Tests used:
Homo sapiens = species: Homo sapiens; conditions: at 0.5 µM;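 also: HDAC activity measured in a nuclear extract, with percent inhibition expressed against control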
MCF-10A = test: Cytotoxicity against human MCF10A cells assessed as reduction in cell viability after 48 hrs by SRB assay; format: ADME, cell-based
Histone deacetylase 1 [1] = target: T1, Histone deacetylase 1 (Homo sapiens, UniProt Q13547); test: Inhibition of recombinant HDAC1 (unknown origin) expressed in baculovirus expression system using Ac-peptide-AMC as substrate preincubated for 15 mins followed by substrate addition by fluorescence based protease coupled assay
T1 sequence (Q13547 whole entry): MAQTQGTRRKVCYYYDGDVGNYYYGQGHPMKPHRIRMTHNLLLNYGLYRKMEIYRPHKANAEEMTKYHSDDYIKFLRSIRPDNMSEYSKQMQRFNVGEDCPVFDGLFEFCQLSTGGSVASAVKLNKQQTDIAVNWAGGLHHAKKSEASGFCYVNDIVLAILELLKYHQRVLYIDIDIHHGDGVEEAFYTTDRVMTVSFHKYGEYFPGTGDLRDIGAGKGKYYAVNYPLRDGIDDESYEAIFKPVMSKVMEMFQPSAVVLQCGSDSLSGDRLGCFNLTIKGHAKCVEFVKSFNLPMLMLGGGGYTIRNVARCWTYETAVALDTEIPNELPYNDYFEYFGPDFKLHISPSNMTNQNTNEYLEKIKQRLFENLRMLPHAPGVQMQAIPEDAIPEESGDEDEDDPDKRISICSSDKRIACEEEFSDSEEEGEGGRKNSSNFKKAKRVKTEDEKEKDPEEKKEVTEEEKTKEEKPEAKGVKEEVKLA

[2] = Cytotoxicity against human MCF10F cells assessed as reduction in cell viability after 48 hrs by SRB assay; format: ADME, cell-based; conditions: MCF-10F
Histone deacetylase 1 [3] = target: T1, Histone deacetylase 1; test: Potency index, ratio of SAHA IC50 to compound IC50 for inhibition of recombinant HDAC1 (unknown origin) expressed in baculovirus expression system
A549 [4] = test: Antiproliferative activity against human A549 cells assessed as reduction in cell viability after 48 hrs by SRB assay; format: functional, cell-based; conditions: A549, 48 h
In short: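 A549 cells in RPMI 1640 with 10% FBS at 37 °C, 5% CO₂, seeded 24 h before treatment at various concentrations. Cells were fixed with 10% TCA for 1 h at 4 °C and stained with 0.4% SRB for 5 min at room temperature. After 1% acetic acid washes, dye was dissolved in 10 mM Tris and A540 read. IC50 from three independent experiments in triplicate, mean ± SD.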

BEAS-2B = test: Cytotoxicity against human BEAS2B cells assessed as reduction in cell viability after 48 hrs by SRB assay; format: ADME, cell-based
MDA-MB-231 = test: Antiproliferative activity against human MDA-MB-231 cells assessed as reduction in cell viability after 48 hrs by SRB assay; format: functional, cell-based; conditions: MDA-MB-231, 48 h
MCF7 = test: Antiproliferative activity against human MCF7 cells assessed as reduction in cell viability after 48 hrs by SRB assay; format: functional, cell-based; conditions: MCF7, 48 h
A549 [5] = test: Induction of apoptosis in human A549 cells assessed as late apoptotic cells at 5 uM after 72 hrs by Annexin V-phycoerythrin/7-AAD staining based flow cytometric analysis (reference value: 1.84%); format: functional
A549 [6] = test: Induction of apoptosis in human A549 cells assessed as viable cells at 5 uM after 72 hrs by Annexin V-phycoerythrin/7-AAD staining based flow cytometric analysis (reference value: 96.57%); format: functional
A549 [7] = test: Induction of apoptosis in human A549 cells assessed as necrotic cells at 5 uM after 72 hrs by Annexin V-phycoerythrin/7-AAD staining based flow cytometric analysis (reference value: 0.45%); format: functional
A549 [8] = test: Induction of cell cycle arrest in human A549 cells assessed as accumulation at G2/M phase at 5 uM after 24 hrs by PI/RNaseA staining based flow cytometry analysis relative to control; format: functional
In short: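 A549 cells treated for 24 h, with vehicle as control. Cells were fixed in 70% ice-cold ethanol overnight at −20 °C, then stained with PI containing RNase A for 30 min at 37 °C. DNA content was read by flow cytometry. Mean ± SD of phase percentages from three independent experiments.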

A549 [9] = test: Induction of apoptosis in human A549 cells assessed as early apoptotic cells at 5 uM after 72 hrs by Annexin V-phycoerythrin/7-AAD staining based flow cytometric analysis (reference value: 1.13%); format: functional
Histone deacetylase 1 [10] = target: T1, Histone deacetylase 1; test: Inhibition of HDAC1 in human A549 cells assessed as increase in H3 acetylation after 24 hrs by immunoblot analysis; format: cell-based
In short: (§1)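 A549 cells exposed to 1.0, 2.5 and 5.0 µM for 24 h, then immunoblotted for acetylated histone H3 and H4. RIPA lysates (35 µg) run on 15% SDS-PAGE and transferred to PVDF. Primary antibody 1:1000 overnight at 4 °C, HRP secondary 1:20000, ECL. Densitometry relative to β-actin; three independent experiments.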

A549 [11] = test: Induction of apoptosis in human A549 cells assessed as viable cells at 2.5 uM after 72 hrs by Annexin V-phycoerythrin/7-AAD staining based flow cytometric analysis (reference value: 96.57%); format: functional; conditions: A549, 72 h, read-out: Activity
A549 [12] = test: Inhibition of colony formation in human A549 cells at 1 to 2.5 uM after 7 days by crystal violet staining based assay; format: functional, cell-based
In short: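 A549 cells plated at 800 per 35 mm dish and treated for one week, with medium replenished every 24 h. Cells were washed with PBS, fixed in methanol and stained with 1% crystal violet for 15 min. Colonies were counted. Triplicate, repeated three times.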

Histone deacetylase 1 [13] = target: T1, Histone deacetylase 1; test: Inhibition of HDAC1 in human A549 cells assessed as increase in H4 acetylation after 24 hrs by immunoblot analysis; format: cell-based
In short: as §1

A549 [14] = test: Induction of apoptosis in human A549 cells assessed as increase in caspase-3 cleavage at 1 to 5 uM after 48 hrs by Western blot analysis; format: functional, cell-based
In short: (§2)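 A549 cells treated at the indicated concentrations for 48 h, then blotted for cleaved caspase-3 and cleaved PARP. RIPA lysis; 35 µg protein on 15% SDS-PAGE, transferred to PVDF. Blocked in 5% milk/PBST; primary antibody 1:1000 overnight at 4 °C, HRP secondary 1:20000 for 1 h, ECL. Bands quantified by densitometry versus β-actin; three separate experiments.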

A549 [15] = test: Induction of apoptosis in human A549 cells after 72 hrs by Annexin V-phycoerythrin/7-AAD staining based flow cytometric analysis; format: functional, cell-based
A549 [16] = test: Induction of G2/M cell cycle arrest in human A549 cells assessed as decrease in CyclinB1 expression at 1 to 2.5 uM by Western blot analysis; format: functional, cell-based
In short: (§3)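 Cell-cycle arm: A549 whole-cell lysates probed for CDK1 and cyclin B. Lysis in RIPA buffer; 35 µg protein run on 15% SDS-PAGE and blotted to PVDF. Blocked in 5% milk/PBST; primary antibody 1:1000 at 4 °C overnight, HRP secondary 1:20000 for 1 h at room temperature, ECL detection. Densitometry relative to β-actin; three separate experiments.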

A549 [17] = test: Induction of apoptosis in human A549 cells assessed as viable cells at 1 uM after 72 hrs by Annexin V-phycoerythrin/7-AAD staining based flow cytometric analysis (reference value: 96.57%); format: functional; conditions: A549, 72 h, read-out: Activity
A549 [18] = test: Antimetastatic activity in human A549 cells reduction in cell migration after 24 hrs by wound healing assay; format: functional, cell-based
In short: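 A549 cells (1.5x10⁵) plated in 6-well dishes and grown overnight to confluent monolayers. Monolayers were wounded with a pipette tip, then treated at various concentrations for 24 h. Wounds were photographed at 0, 12 and 24 h and migration distance measured. Result is % wound closure relative to 0 h. Triplicate, repeated three times.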

A549 [19] = test: Induction of apoptosis in human A549 cells assessed as late apoptotic cells at 2.5 uM after 72 hrs by Annexin V-phycoerythrin/7-AAD staining based flow cytometric analysis (reference value: 1.84%); format: functional
A549 [20] = test: Induction of apoptosis in human A549 cells assessed as increase in PARP cleavage at 1 to 5 uM after 48 hrs by Western blot analysis; format: functional, cell-based
In short: as §2

A549 [21] = test: Induction of apoptosis in human A549 cells assessed as necrotic cells at 1 uM after 72 hrs by Annexin V-phycoerythrin/7-AAD staining based flow cytometric analysis (reference value: 0.45%); format: functional
A549 [22] = test: Induction of apoptosis in human A549 cells assessed as late apoptotic cells at 1 uM after 72 hrs by Annexin V-phycoerythrin/7-AAD staining based flow cytometric analysis (reference value: 1.84%); format: functional
A549 [23] = test: Induction of apoptosis in human A549 cells assessed as early apoptotic cells at 1 uM after 72 hrs by Annexin V-phycoerythrin/7-AAD staining based flow cytometric analysis (reference value: 1.13%); format: functional
A549 [24] = test: Induction of apoptosis in human A549 cells assessed as necrotic cells at 2.5 uM after 72 hrs by Annexin V-phycoerythrin/7-AAD staining based flow cytometric analysis (reference value: 0.45%); format: functional
A549 [25] = test: Induction of apoptosis in human A549 cells assessed as early apoptotic cells at 2.5 uM after 72 hrs by Annexin V-phycoerythrin/7-AAD staining based flow cytometric analysis (reference value: 1.13%); format: functional
A549 [26] = test: Induction of G2/M cell cycle arrest in human A549 cells assessed as decrease in CDK1 expression at 1 to 2.5 uM by Western blot analysis; format: functional, cell-based
In short: as §3

## COc1ccc(N(Cc2cccc(NC(=O)CCc3ccc(F)cc3)c2)C(=O)CCCCCC(=O)NO)cc1
Homo sapiens
  inhibition: 49%

## COc1ccccc1N(Cc1cccc(NC(=O)Cc2ccccc2)c1)C(=O)CCCCCC(=O)NO
Homo sapiens
  inhibition: 37%

## COc1ccccc1N(Cc1cccc(C(=O)NCCCCCCc2ccccc2)c1)C(=O)CCCCCC(=O)NO
Homo sapiens
  inhibition: 4%

## CCNC(=O)c1cccc(CN(C(=O)CCCCCC(=O)NO)c2ccc(O)cc2)c1
Homo sapiens
  inhibition: 21%

## COc1ccc(N(Cc2cccc(C(=O)NCCc3ccc(F)cc3)c2)C(=O)CCCCCC(=O)NO)cc1
MCF-10A
  IC50: > 50 µM
Histone deacetylase 1 [1]
  IC50: 0.0023 µM
[2]
  IC50: > 50 µM
Histone deacetylase 1 [3]
  Ratio IC50: 10.9
A549 [4]
  IC50: 4.05 µM
BEAS-2B
  IC50: > 20 µM
MDA-MB-231
  IC50: 7.24 µM
Homo sapiens
  inhibition: 53%
MCF7
  IC50: 7.17 µM

## COc1ccccc1N(Cc1cccc(C(=O)NCCc2ccccc2)c1)C(=O)CCCCCC(=O)NO
Homo sapiens
  inhibition: 38%

## COc1ccccc1N(Cc1cccc(C(=O)NCCc2ccc(Cl)cc2)c1)C(=O)CCCCCC(=O)NO
Homo sapiens
  inhibition: 36%

## COc1ccccc1N(Cc1cccc(C(=O)NCCCCc2ccc(F)cc2)c1)C(=O)CCCCCC(=O)NO
Homo sapiens
  inhibition: 34%

## CCC(=O)Nc1cccc(CN(C(=O)CCCCCC(=O)NO)c2ccccc2OC)c1
Homo sapiens
  inhibition: 22%

## CCNC(=O)c1cccc(CN(C(=O)CCCCCC(=O)NO)c2ccccc2OC)c1
Homo sapiens
  inhibition: 20%

## COc1ccccc1N(Cc1cccc(C(=O)NCCc2ccc(F)cc2)c1)C(=O)CCCCCC(=O)NO
Homo sapiens
  inhibition: 39%

## COc1ccccc1N(Cc1cccc(C(=O)NCc2ccccc2)c1)C(=O)CCCCCC(=O)NO
Homo sapiens
  inhibition: 38%

## COc1ccc(CCNC(=O)c2cccc(CN(C(=O)CCCCCC(=O)NO)c3ccccc3OC)c2)cc1
Homo sapiens
  inhibition: 27%

## O=C(CCCCCCC(=O)Nc1ccccc1)NO [VORINOSTAT]
A549 [5]
  Activity: 58.86%
A549 [6]
  Activity: 23.22%
A549 [7]
  Activity: 1.15%
A549 [8]
  Activity: 24.97%
A549 [9]
  Activity: 16.78%

## CCNC(=O)c1cccc(CN(C(=O)CCCCCC(=O)NO)c2ccc(OC)cc2)c1
Histone deacetylase 1 [10]
  inhibition: Dose-dependent effect
A549 [5]
  Activity: 57.6%
MCF-10A
  IC50: > 100 µM
Histone deacetylase 1 [1]
  IC50: 0.0022 µM
A549 [11]
  viability at 2.5 µM: 42%
[2]
  IC50: > 100 µM
A549 [12]
  inhibition: Active
Histone deacetylase 1 [3]
  Ratio IC50: 11.4
Histone deacetylase 1 [13]
  inhibition: Dose-dependent effect
A549 [6]; Homo sapiens, A549, 72 h, read-out: Activity
  viability at 5 µM: 17.7%
A549 [14]
  Activity: Active
A549 [15]
  Activity: Dose-dependent effect
A549 [4]
  IC50: 2.13 µM
A549 [16]
  Activity: Active
A549 [7]
  Activity: 0.89%
A549 [8]
  Activity: 40.3%
BEAS-2B
  IC50: > 100 µM
A549 [17]
  viability at 1 µM: 69.1%
A549 [18]
  Activity: Dose-dependent effect
A549 [19]
  Activity: 27.09%
A549 [20]
  Activity: Active
A549 [9]
  Activity: 23.85%
A549 [21]
  Activity: 0.86%
A549 [22]
  Activity: 8.17%
A549 [23]
  Activity: 21.86%
A549 [24]
  Activity: 1.54%
A549 [25]
  Activity: 29.35%
MDA-MB-231
  IC50: 6.87 µM
A549 [26]
  Activity: Active
Homo sapiens
  inhibition: 51%
MCF7
  IC50: 6.96 µM

## COc1ccccc1N(Cc1cccc(C(=O)NCCCCCc2ccccc2)c1)C(=O)CCCCCC(=O)NO
Homo sapiens
  inhibition: 16%

## COc1ccccc1N(Cc1cccc(Br)c1)C(=O)CCCCCC(=O)NO
Homo sapiens
  inhibition: 21%

## COc1ccccc1N(Cc1cccc(C(=O)NCCCCc2ccccc2)c1)C(=O)CCCCCC(=O)NO
Homo sapiens
  inhibition: 15%

## CCN(CC)C(=O)c1cccc(CN(C(=O)CCCCCC(=O)NO)c2ccccc2OC)c1
Homo sapiens
  inhibition: 20%
